Reference: ChEMBL document CHEMBL3102784, “Salicylanilide diethyl phosphates: synthesis, antimicrobial activity and cytotoxicity” (Bioorg Med Chem, 2014)
In brackets after ≈: the same amount, converted by molar mass.

Experiments:
Assay type in all cases: functional
Mycobacterium avium [1] = assay: Antimycobacterial activity against isoniazid, rifampicin, ethambutol and ofloxacin-resistant Mycobacterium avium My 330/88 after 14 days; conditions: My 330/88, 336 h
Procedure, shortened: (§1)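 Micromethod MIC in Šula's semisynthetic medium at 37 °C. Compounds added in DMSO at 1000 down to 0.032 µmol/L. Isoniazid standard in sterile water at 0.5–250 µmol/L. Inocula: H37Rv 10^3, M. avium 10^5, M. kansasii 10^4. Read at 14 and 21 d, plus 7 d for M. kansasii.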

Mycobacterium kansasii [2] = assay: Antimycobacterial activity against Mycobacterium kansasii 6509/96 after 14 days; conditions: 6509/96, 336 h; procedure, shortened: as §1
Mycobacterium kansasii [3] = assay: Antimycobacterial activity against Mycobacterium kansasii My 235/80 after 14 days; conditions: My 235/80, 336 h; procedure, shortened: as §1
Mycobacterium kansasii [4] = assay: Antimycobacterial activity against Mycobacterium kansasii 6509/96 after 21 days; conditions: 6509/96, 504 h; procedure, shortened: as §1
Mycobacterium kansasii [5] = assay: Antimycobacterial activity against Mycobacterium kansasii My 235/80 after 21 days; conditions: My 235/80, 504 h; procedure, shortened: as §1
Mycobacterium kansasii [6] = assay: Antimycobacterial activity against Mycobacterium kansasii My 235/80 after 7 days; conditions: My 235/80, 168 h; procedure, shortened: as §1
Mycobacterium avium [7] = assay: Antimycobacterial activity against isoniazid, rifampicin, ethambutol and ofloxacin-resistant Mycobacterium avium My 330/88 after 21 days; conditions: My 330/88, 504 h; procedure, shortened: as §1
[8] = test system: Mycobacterium tuberculosis; assay: Antimycobacterial activity against Mycobacterium tuberculosis H37Rv My 331/88 after 21 days; conditions: H37Rv My 331/88, 504 h; procedure, shortened: as §1
Mycobacterium kansasii [9] = assay: Antimycobacterial activity against Mycobacterium kansasii 6509/96 after 7 days; conditions: 6509/96, 168 h; procedure, shortened: as §1
[10] = test system: Mycobacterium tuberculosis; assay: Antimycobacterial activity against Mycobacterium tuberculosis H37Rv My 331/88 after 14 days; conditions: H37Rv My 331/88, 336 h; procedure, shortened: as §1
[11] = test system: Trichophyton mentagrophytes; assay: Antifungal activity against Trichophyton mentagrophytes 445 after 72 hrs by broth microdilution method; conditions: Trichophyton mentagrophytes, 445, 72 h
Procedure, shortened: (§2)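 Filamentous dermatophyte tested by broth microdilution in RPMI 1640 with glutamine, fluconazole as reference. Value expressed as IC50 relative to growth control. Read at 72 and 120 h.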

Candida albicans [12] = assay: Antifungal activity against Candida albicans ATCC 44859 after 24 hrs by broth microdilution method; conditions: ATCC 44859, 24 h
Procedure, shortened: (§3)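 Broth microdilution in RPMI 1640 with glutamine, fluconazole as reference. For yeasts, MIC is ≥80% growth reduction (IC80) versus control. For filamentous fungi, the value is expressed as IC50. Readings at 24 and 48 h.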

Pichia kudriavzevii [13] = assay: Antifungal activity against Candida krusei E28 after 24 hrs by broth microdilution method; conditions: E28, 24 h; procedure, shortened: as §3
[14] = test system: Trichophyton mentagrophytes; assay: Antifungal activity against Trichophyton mentagrophytes 445 after 120 hrs by broth microdilution method; conditions: Trichophyton mentagrophytes, 445, 120 h; procedure, shortened: as §2
Aspergillus fumigatus [15] = assay: Antifungal activity against Aspergillus fumigatus 231 after 48 hrs by broth microdilution method; conditions: Aspergillus fumigatus, 231, 48 h; procedure, shortened: as §3
Pichia kudriavzevii [16] = assay: Antifungal activity against Candida krusei E28 after 48 hrs by broth microdilution method; conditions: E28, 48 h; procedure, shortened: as §3
Aspergillus fumigatus [17] = assay: Antifungal activity against Aspergillus fumigatus 231 after 24 hrs by broth microdilution method; conditions: Aspergillus fumigatus, 231, 24 h; procedure, shortened: as §3
Lichtheimia corymbifera [18] = assay: Antifungal activity against Absidia corymbifera 272 after 48 hrs by broth microdilution method; conditions: Lichtheimia corymbifera, 272, 48 h; procedure, shortened: as §3
Trichosporon asahii [19] = assay: Antifungal activity against Trichosporon asahii 1188 after 48 hrs by broth microdilution method; conditions: Trichosporon asahii, 1188, 48 h; procedure, shortened: as §3
Trichosporon asahii [20] = assay: Antifungal activity against Trichosporon asahii 1188 after 24 hrs by broth microdilution method; conditions: Trichosporon asahii, 1188, 24 h; procedure, shortened: as §3
Lichtheimia corymbifera [21] = assay: Antifungal activity against Absidia corymbifera 272 after 24 hrs by broth microdilution method; conditions: Lichtheimia corymbifera, 272, 24 h; procedure, shortened: as §3
Candida albicans [22] = assay: Antifungal activity against Candida albicans ATCC 44859 after 48 hrs by broth microdilution method; conditions: ATCC 44859, 48 h; procedure, shortened: as §3

## Nc1ccc(C(=O)O)c(O)c1 [AMINOSALICYLIC ACID]
Mycobacterium avium [1]
  MIC: 32 µM (≈ 4.9 µg/mL)
Mycobacterium kansasii [2]
  MIC: 125 µM (≈ 19.1 µg/mL)
Mycobacterium kansasii [3]
  MIC: 1000 µM (≈ 153 µg/mL)
Mycobacterium kansasii [4]
  MIC: 500 µM (≈ 76.6 µg/mL)
Mycobacterium kansasii [5]
  MIC: > 1000 µM
Mycobacterium kansasii [6]
  MIC: 125 µM (≈ 19.1 µg/mL)
Mycobacterium avium [7]
  MIC: 125 µM (≈ 19.1 µg/mL)
[8]
  MIC: 62.5 µM (≈ 9.57 µg/mL)
Mycobacterium kansasii [9]
  MIC: 32 µM (≈ 4.9 µg/mL)
[10]
  MIC: 62.5 µM (≈ 9.57 µg/mL)

## OC(Cn1cncn1)(Cn1cncn1)c1ccc(F)cc1F [FLUCONAZOLE]
[11]
  MIC50: 17 µM (≈ 5.21 µg/mL)
Candida albicans [12]
  MIC80: 1 µM (≈ 0.306 µg/mL)
Pichia kudriavzevii [13]
  MIC80: > 50 µM
[14]
  MIC50: 26 µM (≈ 7.96 µg/mL)
Aspergillus fumigatus [15]
  MIC50: > 50 µM
Pichia kudriavzevii [16]
  MIC80: > 50 µM
Aspergillus fumigatus [17]
  MIC50: > 50 µM
Lichtheimia corymbifera [18]
  MIC50: > 50 µM
Trichosporon asahii [19]
  MIC80: 9 µM (≈ 2.76 µg/mL)
Trichosporon asahii [20]
  MIC80: 4 µM (≈ 1.23 µg/mL)
Lichtheimia corymbifera [21]
  MIC50: > 50 µM
Candida albicans [22]
  MIC80: 2 µM (≈ 0.613 µg/mL)
